This is an account of results in ChEMBL document CHEMBL1142571, “Antiprotozoal compounds from Psorothamnus polydenius” (J Nat Prod, 2005).

As usually defined, the IC50 is the point on the concentration scale where inhibition reaches its midpoint.

Converted amounts (≈) assume the structure as drawn.

Assay [1] has as its system Leishmania mexicana. Put plainly: Antileishmanial activity against Leishmania mexicana MNYC/BZ/62/M379 infected in C57BL/6 mouse peritoneal macrophages assessed as reduction in infection at 3.1 ug/ml after 72 hrs relative to control. Type of assay: functional. More on the design: scale not given: the % may be the effect or the level left. Put shortly: (§1)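 Mouse peritoneal macrophages were infected with promastigotes in supplemented DMEM on chamber slides for 24 h at 33 °C under 5% CO2. They were washed with HBSS and given serial drug dilutions for 72 h. Cells were then methanol-fixed and stained with 0.04% Giemsa for 35 min. At least 200 cells per sample were counted under oil immersion, and the value is the % decrease in infected macrophages versus untreated wells.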

In assay [2] the test system is J774.A1. The assay can be described thus: Cytotoxicity against mouse J774A1 cells after 72 hrs by cell-titer assay. In kind it is cell-based. The conditions noted are these: J774.A1, 72 h. Summed up: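 J774 A.1 macrophages (5000/well) in DMEM with penicillin/streptomycin and 10% FBS were seeded with serial compound dilutions for 72 h at 37 °C under 5% CO2. Viability was read by CellTiter, with 12-14 h color development and absorbance at 490 nm.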

Assay [3] has as its system Leishmania mexicana. Put plainly: Antileishmanial activity against Leishmania mexicana MNYC/BZ/62/M379 infected in C57BL/6 mouse peritoneal macrophages assessed as reduction in infection at 12.5 ug/ml after 72 hrs relative to control. Type of assay: functional. Set-up: scale not given: the % may be the effect or the level left. Put shortly: as §1
The subject of assay [4] is Leishmania donovani. Put plainly: Antileishmanial activity against Leishmania donovani MHOM/SD/62/1S-CL2D axenic amastigotes after 3 days by tetrazolium dye method. The conditions noted are these: 72 h. In kind it is functional, organism-based. Put shortly: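 L. donovani amastigote-like parasites grown axenically were exposed to compounds for three days. Viability was read with the tetrazolium-based CellTiter reagent.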

The nature of assay [5]: Selectivity for Leishmania donovani MHOM/SD/62/1S-CL2D axenic amastigotes over african green monkey Vero cells.
Assay [6] deals with Vero. Put plainly: Cytotoxicity against african green monkey Vero cells after 72 hrs by cell-titer assay. Particulars: Chlorocebus sabaeus. Type of assay: cell-based. Summed up: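 Vero cells (1000/well) in Eagle's MEM with Earle's salts, penicillin/streptomycin and 10% FBS were seeded with serial compound dilutions for 72 h at 37 °C under 5% CO2. CellTiter reagent was then added for 12-14 h, and absorbance was read at 490 nm.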

Assay [7] concerns Leishmania mexicana. Put plainly: Antileishmanial activity against Leishmania mexicana MNYC/BZ/62/M379 infected in C57BL/6 mouse peritoneal macrophages assessed as reduction in infection at 6.3 ug/ml after 72 hrs relative to control. Type of assay: functional. More on the design: scale not given: the % may be the effect or the level left. Put shortly: as §1
For assay [8], the system named is Trypanosoma brucei brucei. The assay can be described thus: Antitrypanosomal activity against blood stream-form of Trypanosoma brucei brucei MITat1.2 after 72 hrs by MTT assay. In kind it is functional, organism-based. Put shortly:
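Late-log bloodstream-form T. b. brucei in HMI-9 were incubated with or without compound for 72 h at 37 °C under 5% CO2. MTT (25 µL of a 5 mg/mL stock) was added for 2 h, then 10% SDS in 50% aqueous DMF for 3-4 h. OD was read at 570 nm, and IC50 is 50% growth inhibition versus untreated control.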

Assay [9] has as its system Leishmania mexicana. Put plainly: Antileishmanial activity against Leishmania mexicana MNYC/BZ/62/M379 infected in C57BL/6 mouse peritoneal macrophages assessed as reduction in infection at 0.116 ug/ml after 72 hrs relative to control. Type of assay: functional. Set-up: scale not given: the % may be the effect or the level left. Put shortly: as §1
Assay [10] relates to Leishmania mexicana. The assay can be described thus: Antileishmanial activity against Leishmania mexicana MNYC/BZ/62/M379 infected in C57BL/6 mouse peritoneal macrophages assessed as reduction in infection at 0.029 ug/ml after 72 hrs relative to control. Type of assay: functional. More on the design: scale not given: the % may be the effect or the level left. Put shortly:
as §1

Assay [11] concerns Leishmania mexicana. Put plainly: Antileishmanial activity against Leishmania mexicana MNYC/BZ/62/M379 infected in C57BL/6 mouse peritoneal macrophages assessed as reduction in infection at 0.014 ug/ml after 72 hrs relative to control. Type of assay: functional. Set-up: scale not given: the % may be the effect or the level left. Summed up:
as §1

The test system of assay [12] is Leishmania mexicana. The assay can be described thus: Antileishmanial activity against Leishmania mexicana MNYC/BZ/62/M379 infected in C57BL/6 mouse peritoneal macrophages assessed as reduction in infection at 25 ug/ml after 72 hrs relative to control. In kind it is functional. More on the design: scale not given: the % may be the effect or the level left. Put shortly:
as §1

Assay [13] deals with Leishmania mexicana. Put plainly: Antileishmanial activity against Leishmania mexicana MNYC/BZ/62/M379 infected in C57BL/6 mouse peritoneal macrophages assessed as reduction in infection at 50 ug/ml after 72 hrs relative to control. In kind it is functional. More on the design: scale not given: the % may be the effect or the level left. Summed up: as §1

As to `COc1c(C)c(O)c(C)c(O)c1C(=O)/C=C/c1ccccc1`, the Activity is recorded as 28% in assay [1], 96% in assay [3] and 61% in assay [7]. For the same molecule, the IC50 in assay [2] is 7.7 µg/mL (≈ 25.8 µM); in assay [4], 5 µg/mL (≈ 16.8 µM); in assay [6] it was 12.9 µg/mL (≈ 43.2 µM); in [8] it was 6.3 µg/mL (≈ 21.1 µM). In addition, the “Ratio IC50” value in [5] came out at 2.6.

For the molecule `COc1c(C)c(O)c(C)c(O)c1C(=O)/C=C/c1ccccc1O`, the Activity was found to be 6% in assay [1], 96% in [3] and 34% in assay [7]. Besides, the half-inhibitory concentration (IC50) in assay [2] was found to be 9.3 µg/mL (≈ 29.6 µM); in [4] it was 7.5 µg/mL (≈ 23.9 µM); in assay [6], 13.3 µg/mL (≈ 42.3 µM); in [8] it was 6.8 µg/mL (≈ 21.6 µM). Also, the “Ratio IC50” value in assay [5] was 1.8.

For the molecule `C[C@@H]1[C@H](O)[C@@H](C)/C=C/C=C/C=C/C=C/C=C/C=C/C=C/[C@H](O[C@@H]2O[C@H](C)[C@@H](O)[C@H](N)[C@@H]2O)C[C@@H]2O[C@](O)(C[C@@H](O)C[C@@H](O)[C@H](O)CC[C@@H](O)C[C@@H](O)CC(=O)O[C@H]1C)C[C@H](O)[C@H]2C(=O)O` [AMPHOTERICIN B], the values for the Activity in assay [9], in assay [10] and in [11] were 95%, 85% and 59%, respectively.

In the case of `COC1=C(C)C(=O)C(C)(C)C(=O)/C1=C1\C=Cc2ccccc2O1` [DALRUBONE], the IC50 was 30.1 µg/mL (≈ 97 µM) in assay [2], 7.5 µg/mL (≈ 24.2 µM) in [4], 44.5 µg/mL (≈ 143 µM) in [6] and 21.6 µg/mL (≈ 69.6 µM) in [8]. Also, the Activity in assay [3] worked out at 41%; in [12] it was 97%; in assay [7] it was 1%. The “Ratio IC50” value in assay [5] was 5.9.

In the case of `Cc1c(O)c(C)c2c(c1O)C(=O)C[C@@H](c1ccccc1)O2` [DEMETHOXYMATTEUCINOL], the IC50 in assay [2] was > 50 µg/mL; in assay [4], > 100 µg/mL; in assay [6], > 50 µg/mL; in assay [8], 28.9 µg/mL (≈ 102 µM).

In the case of `O=C1C[C@@H](c2ccc(O)c(O)c2)Oc2cc(O)cc(O)c21` [ERIODICTYOL], the Activity in [13] stood at 76%; in [3] it was 30%; in assay [12], 55%. Further, the IC50 in assay [2] worked out at 32.8 µg/mL (≈ 114 µM); in [4], 25 µg/mL (≈ 86.7 µM); in assay [6], 36.5 µg/mL (≈ 127 µM); in [8], 25 µg/mL (≈ 86.7 µM).

Regarding `N=C(N)c1ccc(OCCCCCOc2ccc(C(=N)N)cc2)cc1` [PENTAMIDINE], the IC50 in assay [2] was 12.9 µg/mL (≈ 37.9 µM); in [4], 1.4 µg/mL (≈ 4.11 µM); in assay [6], > 50 µg/mL; in assay [8], 0.007 µg/mL (≈ 0.0206 µM).

`Cc1ccc(C(=O)Nc2ccc(S(=O)(=O)O)c3cc(S(=O)(=O)O)cc(S(=O)(=O)O)c23)cc1NC(=O)c1cccc(NC(=O)Nc2cccc(C(=O)Nc3cc(C(=O)Nc4ccc(S(=O)(=O)O)c5cc(S(=O)(=O)O)cc(S(=O)(=O)O)c45)ccc3C)c2)c1` [SURAMIN] showed an IC50 in assay [8] of 0.193 µg/mL (≈ 0.149 µM).
